Values after ≈ are worked out from the molar mass of the structure shown. Active and inactive are the calls of the source. The calls are words filed in the database; no cut-off is given here.
What was measured:
Bacteroides fragilis [1] = test: Antimicrobial activity against beta lactamase-positive Bacteroides fragilis isolated from intra-abdominal infection and pelvic inflammatory disease patients after 48 hrs by agar dilution method; type: functional
In short: (§1)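 CLSI agar dilution on brucella blood agar supplemented with laked sheep blood, hemin and vitamin K. Inocula of about 1 × 10^5 CFU/spot were applied by Steers replicator, and plates were incubated 48 h at 35°C in an anaerobic glove box. MIC was the concentration giving marked growth reduction versus the anaerobic control plate. QC strains were included each run, and β-lactamase was detected by Cefinase disk.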

Bacteroides fragilis [2] = test: Antimicrobial activity against beta lactamase-positive Bacteroides fragilis isolated from intra-abdominal infection and pelvic inflammatory disease patients after 48 hrs by time kill analysis; type: functional
In short: (§2)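 The MIC was read by inspecting macrodilution time-kill tubes. Vials held prereduced brucella broth with 5% laked horse blood cells, hemin 5 μg/ml and vitamin K1 1 μg/ml. Final inoculum was 10^6–10^7 CFU/ml, prepared inside the anaerobe chamber. Vials were incubated 48 h at 35°C in a shaking water bath.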

[3] = test system: Bacteroides thetaiotaomicron; test: Antimicrobial activity against beta lactamase-positive Bacteroides thetaiotaomicron isolated from intra-abdominal infection and pelvic inflammatory disease patients after 48 hrs by time kill analysis; type: functional; in short: as §2
Prevotella intermedia = test: Antimicrobial activity against beta lactamase-positive Prevotella intermedia isolated from intra-abdominal infection and pelvic inflammatory disease patients after 48 hrs by time kill analysis; type: functional; in short: as §2
Finegoldia magna [4] = test: Antimicrobial activity against beta lactamase-positive Finegoldia magna isolated from intra-abdominal infection and pelvic inflammatory disease patients after 48 hrs by time kill analysis; type: functional; in short: as §2
Fusobacterium nucleatum [5] = test: Antimicrobial activity against beta lactamase-positive Fusobacterium nucleatum isolated from intra-abdominal infection and pelvic inflammatory disease patients after 48 hrs by time kill analysis; type: functional; in short: as §2
Bacteroides fragilis [6] = test: Bactericidal activity against beta lactamase-positive Bacteroides fragilis isolated from intra-abdominal infection and pelvic inflammatory disease patients assessed as bacterial killing at 2 times MIC after 48 hrs by time kill analysis; type: functional
In short: (§3)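 Macrodilution time-kill in prereduced brucella broth with 5% laked horse blood, hemin 5 μg/ml and vitamin K1 1 μg/ml, at final inoculum 10^6–10^7 CFU/ml. […] Viable counts were taken at 6, 12, 24 and 48 h on plates incubated 48 h anaerobically. 99.9% kill was taken as bactericidal.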

Fusobacterium nucleatum [7] = test: Bactericidal activity against beta lactamase-positive Fusobacterium nucleatum isolated from intra-abdominal infection and pelvic inflammatory disease patients assessed as bacterial killing at 2 times MIC after 48 hrs by time kill analysis; type: functional
In short: (§4)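 Anaerobic macrodilution time-kill. Inoculum from brucella blood plates, prepared and diluted in prereduced brucella broth inside the anaerobe chamber. Final 10^6 to 10^7 CFU/ml in prereduced brucella broth with 5% laked horse blood cells, 5 μg/ml hemin and 1 μg/ml vitamin K1. […] Shaken at 35°C for 48 h. Viable counts taken at 6, 12, 24 and 48 h. 99.9% kill taken as bactericidal.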

Bacteroides ovatus = test: Antimicrobial activity against beta lactamase-positive Bacteroides ovatus isolated from intra-abdominal infection and pelvic inflammatory disease patients after 48 hrs by agar dilution method; type: functional; in short: as §1
Phocaeicola vulgatus = test: Antimicrobial activity against beta lactamase-positive Bacteroides vulgatus isolated from intra-abdominal infection and pelvic inflammatory disease patients after 48 hrs by agar dilution method; type: functional; in short: as §1
Prevotella bivia = test: Antimicrobial activity against beta lactamase-positive Prevotella bivia isolated from intra-abdominal infection and pelvic inflammatory disease patients after 48 hrs by agar dilution method; type: functional; in short: as §1
[8] = test system: Prevotella melaninogenica; test: Antimicrobial activity against beta lactamase-positive Prevotella melaninogenica isolated from intra-abdominal infection and pelvic inflammatory disease patients after 48 hrs by agar dilution method; type: functional; in short: as §1
Prevotella denticola = test: Antimicrobial activity against beta lactamase-positive Prevotella denticola isolated from intra-abdominal infection and pelvic inflammatory disease patients after 48 hrs by agar dilution method; type: functional; in short: as §1
Prevotella corporis = test: Antimicrobial activity against beta lactamase-positive Prevotella corporis isolated from intra-abdominal infection and pelvic inflammatory disease patients after 48 hrs by agar dilution method; type: functional; in short: as §1
Prevotella buccae = test: Antimicrobial activity against beta lactamase-positive Prevotella buccae isolated from intra-abdominal infection and pelvic inflammatory disease patients after 48 hrs by agar dilution method; type: functional; settings: Segatella buccae; in short: as §1
[9] = test system: Porphyromonas asaccharolytica; test: Antimicrobial activity against Porphyromonas asaccharolyticus isolated from intra-abdominal infection and pelvic inflammatory disease patients after 48 hrs by agar dilution method; type: functional; in short: as §1
Porphyromonas gingivalis = test: Antimicrobial activity against Porphyromonas gingivalis isolated from intra-abdominal infection and pelvic inflammatory disease patients after 48 hrs by agar dilution method; type: functional; in short: as §1
Fusobacterium nucleatum [10] = test: Antimicrobial activity against beta lactamase-positive Fusobacterium nucleatum isolated from intra-abdominal infection and pelvic inflammatory disease patients after 48 hrs by agar dilution method; type: functional; in short: as §1
[11] = test system: Fusobacterium necrophorum; test: Antimicrobial activity against Fusobacterium necrophorum isolated from intra-abdominal infection and pelvic inflammatory disease patients after 48 hrs by agar dilution method; type: functional; in short: as §1
Fusobacterium mortiferum = test: Antimicrobial activity against beta lactamase-positive Fusobacterium mortiferum isolated from intra-abdominal infection and pelvic inflammatory disease patients after 48 hrs by agar dilution method; type: functional; in short: as §1
[12] = test system: Peptostreptococcus anaerobius; test: Antimicrobial activity against Peptostreptococcus anaerobius isolated from intra-abdominal infection and pelvic inflammatory disease patients after 48 hrs by agar dilution method; type: functional; in short: as §1
Clostridium perfringens = test: Antimicrobial activity against Clostridium perfringens isolated from intra-abdominal infection and pelvic inflammatory disease patients after 48 hrs by agar dilution method; type: functional
In short: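 CLSI agar dilution on brucella blood agar supplemented with laked sheep blood, hemin and vitamin K. Inoculum about 1 × 10^5 CFU/spot, applied by Steers replicator. Plates incubated 48 h at 35°C in an anaerobic glove box. MIC is the concentration giving marked growth reduction versus the anaerobic control plate. Standard QC strains included in each run.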

[13] = test system: Enterocloster clostridioformis; test: Antimicrobial activity against Clostridium clostridioforme isolated from intra-abdominal infection and pelvic inflammatory disease patients after 48 hrs by agar dilution method; type: functional; in short: as §1
[14] = test system: Clostridium paraputrificum; test: Antimicrobial activity against Clostridium paraputrificum isolated from intra-abdominal infection and pelvic inflammatory disease patients after 48 hrs by agar dilution method; type: functional; in short: as §1
Clostridium cadaveris = test: Antimicrobial activity against Clostridium cadaveris isolated from intra-abdominal infection and pelvic inflammatory disease patients after 48 hrs by agar dilution method; type: functional; in short: as §1
Clostridioides difficile [15] = test: Bactericidal activity against Clostridium difficile isolated from intra-abdominal infection and pelvic inflammatory disease patients assessed as bacterial killing at 2 times MIC after 48 hrs by time kill analysis; type: functional; in short: as §3
Finegoldia magna [16] = test: Bactericidal activity against beta lactamase-positive Finegoldia magna isolated from intra-abdominal infection and pelvic inflammatory disease patients assessed as 99.9% bacterial killing at 2 times MIC after 48 hrs by time kill analysis; type: functional, organism-based; in short: as §3
Fusobacterium nucleatum [17] = test: Bactericidal activity against beta lactamase-positive Fusobacterium nucleatum isolated from intra-abdominal infection and pelvic inflammatory disease patients assessed as bacterial killing at MIC after 24 hrs by time kill analysis; type: functional; in short: as §4
Clostridioides difficile [18] = test: Bactericidal activity against Clostridium difficile isolated from intra-abdominal infection and pelvic inflammatory disease patients assessed as bacterial killing at MIC after 24 hrs by time kill analysis; type: functional; in short: as §3

C[C@@H](O)[C@H]1C(=O)N2C(C(=O)O)=C(S[C@@H]3CN[C@H](C(=O)N(C)C)C3)[C@H](C)[C@H]12 [MEROPENEM]
MIC50 (Bacteroides fragilis [1]): 0.125 µg/mL (≈ 0.326 µM)
MIC90 (Bacteroides fragilis [1]): 1 µg/mL (≈ 2.61 µM)
MIC (Bacteroides fragilis [2]): 0.125 µg/mL (≈ 0.326 µM)
MIC [3]: 0.25 µg/mL (≈ 0.652 µM)
MIC (Prevotella intermedia): 0.03 µg/mL (≈ 0.0782 µM)
MIC (Finegoldia magna [4]): 0.06 µg/mL (≈ 0.156 µM)
MIC (Fusobacterium nucleatum [5]): 0.008 µg/mL (≈ 0.0209 µM)
Activity (Bacteroides fragilis [6]): 99%
Activity (Fusobacterium nucleatum [7]): 99%
MIC (Bacteroides ovatus): 0.25 µg/mL (≈ 0.652 µM)
MIC50 (Bacteroides ovatus): 0.25 µg/mL (≈ 0.652 µM)
MIC90 (Bacteroides ovatus): 0.5 µg/mL (≈ 1.3 µM)
MIC50 (Phocaeicola vulgatus): 0.25 µg/mL (≈ 0.652 µM)
MIC90 (Phocaeicola vulgatus): 1 µg/mL (≈ 2.61 µM)
MIC50 (Prevotella bivia): 0.06 µg/mL (≈ 0.156 µM)
MIC90 (Prevotella bivia): 0.125 µg/mL (≈ 0.326 µM)
MIC50 [8]: 0.06 µg/mL (≈ 0.156 µM)
MIC50 (Prevotella denticola): 0.06 µg/mL (≈ 0.156 µM)
MIC90 (Prevotella denticola): 0.25 µg/mL (≈ 0.652 µM)
MIC50 (Prevotella corporis): 0.03 µg/mL (≈ 0.0782 µM)
MIC90 (Prevotella corporis): 0.06 µg/mL (≈ 0.156 µM)
MIC (Prevotella buccae): 0.06 µg/mL (≈ 0.156 µM)
MIC50 (Prevotella buccae): 0.06 µg/mL (≈ 0.156 µM)
MIC90 (Prevotella buccae): 0.06 µg/mL (≈ 0.156 µM)
MIC [9]: ≤ 0.016 µg/mL
MIC (Porphyromonas gingivalis): ≤ 0.016 µg/mL
MIC (Fusobacterium nucleatum [10]): ≤ 0.016 µg/mL
MIC50 (Fusobacterium nucleatum [10]): ≤ 0.016 µg/mL
MIC90 (Fusobacterium nucleatum [10]): 0.03 µg/mL (≈ 0.0782 µM)
MIC [11]: ≤ 0.016 µg/mL
MIC50 [11]: ≤ 0.016 µg/mL
MIC90 [11]: 0.125 µg/mL (≈ 0.326 µM)
MIC50 (Fusobacterium mortiferum): 0.125 µg/mL (≈ 0.326 µM)
MIC90 (Fusobacterium mortiferum): 0.5 µg/mL (≈ 1.3 µM)
MIC [12]: 0.25 µg/mL (≈ 0.652 µM)
MIC50 [12]: 0.25 µg/mL (≈ 0.652 µM)
MIC90 [12]: 2 µg/mL (≈ 5.22 µM)
MIC (Clostridium perfringens): ≤ 0.016 µg/mL
MIC50 (Clostridium perfringens): ≤ 0.016 µg/mL
MIC90 (Clostridium perfringens): ≤ 0.016 µg/mL
MIC [13]: 1 µg/mL (≈ 2.61 µM)
MIC [14]: 0.25 µg/mL (≈ 0.652 µM)
MIC (Clostridium cadaveris): 0.03 µg/mL (≈ 0.0782 µM)
Activity (Clostridioides difficile [15]): 99%
Activity (Finegoldia magna [16]): inactive
Activity (Fusobacterium nucleatum [17]): 90%
Activity (Clostridioides difficile [18]): 90%

C[C@@H](O)[C@H]1C(=O)N2C(C(=O)O)=C(SCCNC=N)C[C@H]12 [IMIPENEM ANHYDROUS]
MIC50 (Bacteroides fragilis [1]): 0.125 µg/mL (≈ 0.418 µM)
MIC90 (Bacteroides fragilis [1]): 0.25 µg/mL (≈ 0.835 µM)
MIC (Bacteroides fragilis [2]): 0.06 µg/mL (≈ 0.2 µM)
MIC [3]: 0.25 µg/mL (≈ 0.835 µM)
MIC (Prevotella intermedia): 0.03 µg/mL (≈ 0.1 µM)
MIC (Finegoldia magna [4]): 0.06 µg/mL (≈ 0.2 µM)
MIC (Fusobacterium nucleatum [5]): 0.016 µg/mL (≈ 0.0534 µM)
Activity (Bacteroides fragilis [6]): 99%
Activity (Fusobacterium nucleatum [7]): 99%
MIC50 (Bacteroides ovatus): 0.25 µg/mL (≈ 0.835 µM)
MIC90 (Bacteroides ovatus): 0.5 µg/mL (≈ 1.67 µM)
MIC50 (Phocaeicola vulgatus): 0.5 µg/mL (≈ 1.67 µM)
MIC90 (Phocaeicola vulgatus): 1 µg/mL (≈ 3.34 µM)
MIC50 (Prevotella bivia): 0.03 µg/mL (≈ 0.1 µM)
MIC90 (Prevotella bivia): 0.06 µg/mL (≈ 0.2 µM)
MIC50 [8]: 0.03 µg/mL (≈ 0.1 µM)
MIC90 [8]: 0.03 µg/mL (≈ 0.1 µM)
MIC50 (Prevotella denticola): 0.03 µg/mL (≈ 0.1 µM)
MIC90 (Prevotella denticola): 0.06 µg/mL (≈ 0.2 µM)
MIC50 (Prevotella corporis): 0.03 µg/mL (≈ 0.1 µM)
MIC90 (Prevotella corporis): 0.06 µg/mL (≈ 0.2 µM)
MIC (Prevotella buccae): 0.03 µg/mL (≈ 0.1 µM)
MIC50 (Prevotella buccae): 0.03 µg/mL (≈ 0.1 µM)
MIC90 (Prevotella buccae): 0.03 µg/mL (≈ 0.1 µM)
MIC [9]: ≤ 0.016 µg/mL
MIC (Porphyromonas gingivalis): ≤ 0.016 µg/mL
MIC50 (Fusobacterium nucleatum [10]): 0.03 µg/mL (≈ 0.1 µM)
MIC90 (Fusobacterium nucleatum [10]): 0.03 µg/mL (≈ 0.1 µM)
MIC [11]: ≤ 0.016 µg/mL
MIC50 [11]: ≤ 0.016 µg/mL
MIC90 [11]: 0.25 µg/mL (≈ 0.835 µM)
MIC50 (Fusobacterium mortiferum): 1 µg/mL (≈ 3.34 µM)
MIC90 (Fusobacterium mortiferum): 1 µg/mL (≈ 3.34 µM)
MIC [12]: 0.06 µg/mL (≈ 0.2 µM)
MIC50 [12]: 0.06 µg/mL (≈ 0.2 µM)
MIC90 [12]: 1 µg/mL (≈ 3.34 µM)
MIC50 (Clostridium perfringens): 0.06 µg/mL (≈ 0.2 µM)
MIC90 (Clostridium perfringens): 0.125 µg/mL (≈ 0.418 µM)
MIC [13]: 2 µg/mL (≈ 6.68 µM)
MIC [14]: 0.5 µg/mL (≈ 1.67 µM)
MIC (Clostridium cadaveris): 0.125 µg/mL (≈ 0.418 µM)
Activity (Clostridioides difficile [15]): 99%
Activity (Finegoldia magna [16]): inactive
Activity (Fusobacterium nucleatum [17]): 90%
Activity (Clostridioides difficile [18]): 90%
